Series [1] has as its target Cyclin-dependent kinase-like 1 (Homo sapiens) (UniProt Q00532). The series is described as follows: Binding affinity to wild-type human full length CDKL1 (M1 to I358 residues) expressed in mammalian expression system assessed as residual binding level at 1 uM by Kinomescan method relative to control.
The test system of series [2] is Tyrosine-protein kinase ABL1 (Homo sapiens), P00519 [H396P]. Nature of the series: Binding affinity to human non-phosphorylated ABL1 H396P mutant (S229 to K512 residues) expressed in mammalian expression system assessed as residual binding level at 1 uM by Kinomescan method relative to control. The method in brief:
(§1)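 Kinome-wide selectivity panel run by the KINOMEscan method, with the test compound at a single concentration of 1 μM. Wild-type and mutant kinases were profiled in the same screen.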

The target in series [3] is Tyrosine-protein kinase receptor Tie-1 (Homo sapiens) (UniProt P35590). Nature of the series: Binding affinity to wild-type human partial length TIE1 (T819 to A1138 residues) expressed in bacterial expression system assessed as residual binding level at 1 uM by Kinomescan method relative to control.
For series [4], the target named is Tyrosine-protein kinase Lyn (Homo sapiens) (UniProt P07948). The series is described as follows: Binding affinity to wild-type human partial length LYN (C219 to Q511 residues) expressed in bacterial expression system assessed as residual binding level at 1 uM by Kinomescan method relative to control.
Series [5] can be described thus: Drug uptake in mouse lung at 10 mg/kg, po after 8 hrs. As to conditions: read-out: Drug uptake. The series is classed as ADME, organism-based.
In series [6] the test system is Leucine-rich repeat serine/threonine-protein kinase 2 (Homo sapiens), Q5S007 [G2019S]. The series is described as follows: Binding affinity to human partial length LRRK2 G2019S mutant (H970 to E2527 residues) expressed in mammalian expression system assessed as residual binding level at 1 uM by Kinomescan method relative to control. The method, boiled down:
as §1

Series [7] has as its target Aurora kinase A (Homo sapiens) (UniProt O14965). Nature of the series: Binding affinity to wild-type human partial length AURKA (E122 to K401 residues) expressed in mammalian expression system assessed as residual binding level at 1 uM by Kinomescan method relative to control.
The target of series [8] is Serine/threonine-protein kinase VRK2 (Homo sapiens) (UniProt Q86Y07). Nature of the series: Binding affinity to wild-type human partial length VRK2 (M1 to T336 residues) expressed in mammalian expression system assessed as residual binding level at 1 uM by Kinomescan method relative to control.
Series [9] concerns the target Cyclin-dependent kinase 2 homolog (Plasmodium falciparum (isolate 3D7)) (UniProt P61075). The series is described as follows: Binding affinity to wild-type Plasmodium falciparum full length PK5 (M1 to N288 residues) expressed in mammalian expression system assessed as residual binding level at 1 uM by Kinomescan method relative to control. The method, boiled down:
as §1

Series [10] deals with Homeodomain-interacting protein kinase 1 (Homo sapiens) (UniProt Q86Z02). The series is described as follows: Binding affinity to wild-type human partial length HIPK1 (M146 to I555 residues) expressed in mammalian expression system assessed as residual binding level at 1 uM by Kinomescan method relative to control.
The target of series [11] is Serine/threonine-protein kinase LATS2 (Homo sapiens) (UniProt Q9NRM7). Nature of the series: Binding affinity to wild-type human partial length LATS2 (Q641 to V1088 residues) expressed in mammalian expression system assessed as residual binding level at 1 uM by Kinomescan method relative to control.
Serine/threonine-protein kinase LATS2 (Homo sapiens), sequence (Q9NRM7 whole entry, the tested form may be a part): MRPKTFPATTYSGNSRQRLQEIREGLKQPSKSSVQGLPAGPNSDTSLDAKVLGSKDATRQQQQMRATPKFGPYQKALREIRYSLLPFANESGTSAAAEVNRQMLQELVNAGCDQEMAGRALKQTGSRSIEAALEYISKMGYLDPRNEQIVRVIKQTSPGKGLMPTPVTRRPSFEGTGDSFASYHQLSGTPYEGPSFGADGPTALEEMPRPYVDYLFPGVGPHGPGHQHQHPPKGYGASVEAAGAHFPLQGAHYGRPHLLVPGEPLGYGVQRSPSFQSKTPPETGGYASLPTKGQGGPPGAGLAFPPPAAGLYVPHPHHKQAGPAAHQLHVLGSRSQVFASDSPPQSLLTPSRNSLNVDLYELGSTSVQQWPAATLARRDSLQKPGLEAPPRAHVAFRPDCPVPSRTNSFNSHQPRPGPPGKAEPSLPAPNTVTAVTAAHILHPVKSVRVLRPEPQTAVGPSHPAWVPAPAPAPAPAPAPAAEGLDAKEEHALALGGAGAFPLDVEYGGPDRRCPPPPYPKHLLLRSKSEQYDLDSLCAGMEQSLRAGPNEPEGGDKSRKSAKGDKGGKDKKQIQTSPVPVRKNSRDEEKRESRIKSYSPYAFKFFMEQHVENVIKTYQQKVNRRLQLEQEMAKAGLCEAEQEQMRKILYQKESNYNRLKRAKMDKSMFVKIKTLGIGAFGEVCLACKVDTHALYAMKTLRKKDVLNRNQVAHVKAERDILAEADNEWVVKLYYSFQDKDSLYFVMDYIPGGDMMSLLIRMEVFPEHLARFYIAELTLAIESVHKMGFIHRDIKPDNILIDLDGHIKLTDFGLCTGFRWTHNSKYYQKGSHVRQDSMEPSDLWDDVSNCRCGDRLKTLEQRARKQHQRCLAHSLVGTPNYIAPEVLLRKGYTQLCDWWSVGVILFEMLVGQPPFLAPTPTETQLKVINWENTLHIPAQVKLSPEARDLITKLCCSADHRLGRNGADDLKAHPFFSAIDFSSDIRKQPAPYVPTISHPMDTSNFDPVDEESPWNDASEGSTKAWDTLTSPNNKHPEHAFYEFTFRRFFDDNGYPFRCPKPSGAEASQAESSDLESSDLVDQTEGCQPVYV
Series [12] addresses Cyclin-dependent kinase 2 (Homo sapiens) (UniProt P24941). The series is described as follows: Binding affinity to wild-type human full length CDK2 (M1 to L298 residues) expressed in bacterial expression system assessed as residual binding level at 1 uM by Kinomescan method relative to control.
For series [13], the target named is Mitogen-activated protein kinase 4 (Homo sapiens) (UniProt P31152). Nature of the series: Binding affinity to wild-type human partial length ERK4 (M1 to L365 residues) expressed in bacterial expression system assessed as residual binding level at 1 uM by Kinomescan method relative to control.
Series [14] has as its target Phosphatidylinositol 5-phosphate 4-kinase type-2 beta (Homo sapiens) (UniProt P78356). Nature of the series: Binding affinity to wild-type human full length PIP5K2B (M1 to T416 residues) expressed in bacterial expression system assessed as residual binding level at 1 uM by Kinomescan method relative to control. The method in brief:
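Single-point kinome-wide KINOMEscan binding panel, test compound at 1 μM, run by the provider's standard protocol.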

For series [15], the target named is Tyrosine-protein kinase SYK (Homo sapiens) (UniProt P43405). The series is described as follows: Binding affinity to wild-type human partial length SYK (D354 to N635 residues) expressed in bacterial expression system assessed as residual binding level at 1 uM by Kinomescan method relative to control.
In series [16] the target is Death-associated protein kinase 2 (Homo sapiens) (UniProt Q9UIK4). The series is described as follows: Binding affinity to wild-type human full length DAPK2 (M1 to S370 residues) expressed in bacterial expression system assessed as residual binding level at 1 uM by Kinomescan method relative to control.
Series [17] addresses Mitogen-activated protein kinase 11 (Homo sapiens) (UniProt Q15759). The series is described as follows: Binding affinity to wild-type human full length p38-beta (M1 to Q364 residues) expressed in bacterial expression system assessed as residual binding level at 1 uM by Kinomescan method relative to control.
Series [18] is described as follows: Metabolic stability in rat liver microsomes assessed as parent compound remaining at 1 uM after 30 mins in presence of NADPH by LC/MS/MS analysis. Format: ADME, Microsome. As to conditions: read-out: Stability. The method in brief: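 Compound at 1 μM final with 0.5 mg/mL microsomal protein in 100 mM phosphate buffer pH 7.4 at 37 °C, started by adding an NADPH-regenerating system. Reactions were quenched with cold acetonitrile at 0 and 30 min and spun down. Supernatant was analysed by LC-MS/MS. The 0-min sample, quenched before NADPH addition, was set as 100%, and percent parent remaining came from peak areas.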

Series [19] concerns the target Ribosomal protein S6 kinase alpha-6 (Homo sapiens) (UniProt Q9UK32). The series is described as follows: Binding affinity to wild-type human partial length C-terminal RSK4 kinase domain 2 (I401 to Y711 residues) expressed in bacterial expression system assessed as residual binding level at 1 uM by Kinomescan method relative to control.
Series [20] concerns the target Calcium/calmodulin-dependent protein kinase type IV (Homo sapiens) (UniProt Q16566). Nature of the series: Binding affinity to wild-type human partial length CAMK4 (A22 to A322 residues) expressed in bacterial expression system assessed as residual binding level at 1 uM by Kinomescan method relative to control.
The target of series [21] is Dual specificity mitogen-activated protein kinase kinase 5 (Homo sapiens) (UniProt Q13163). Nature of the series: Binding affinity to wild-type human partial length MEK5 (L98 to P448 residues) expressed in mammalian expression system assessed as residual binding level at 1 uM by Kinomescan method relative to control.
Series [22] concerns the target Ribosomal protein S6 kinase alpha-5 (Homo sapiens) (UniProt O75582). Nature of the series: Binding affinity to wild-type human partial length N-terminal RPS6KA5 kinase domain 1 expressed in bacterial expression system assessed as residual binding level at 1 uM by Kinomescan method relative to control.
The test system of series [23] is Receptor-type tyrosine-protein kinase FLT3 (Homo sapiens), P36888 [K663Q]. Nature of the series: Binding affinity to human partial length FLT3 K663Q mutant (V592 to Y969 residues) expressed in bacterial expression system assessed as residual binding level at 1 uM by Kinomescan method relative to control. The method, boiled down: as §1

Ribosomal protein S6 kinase alpha-5 (Homo sapiens), sequence (O75582 whole entry, looked up, the tested form may be a part): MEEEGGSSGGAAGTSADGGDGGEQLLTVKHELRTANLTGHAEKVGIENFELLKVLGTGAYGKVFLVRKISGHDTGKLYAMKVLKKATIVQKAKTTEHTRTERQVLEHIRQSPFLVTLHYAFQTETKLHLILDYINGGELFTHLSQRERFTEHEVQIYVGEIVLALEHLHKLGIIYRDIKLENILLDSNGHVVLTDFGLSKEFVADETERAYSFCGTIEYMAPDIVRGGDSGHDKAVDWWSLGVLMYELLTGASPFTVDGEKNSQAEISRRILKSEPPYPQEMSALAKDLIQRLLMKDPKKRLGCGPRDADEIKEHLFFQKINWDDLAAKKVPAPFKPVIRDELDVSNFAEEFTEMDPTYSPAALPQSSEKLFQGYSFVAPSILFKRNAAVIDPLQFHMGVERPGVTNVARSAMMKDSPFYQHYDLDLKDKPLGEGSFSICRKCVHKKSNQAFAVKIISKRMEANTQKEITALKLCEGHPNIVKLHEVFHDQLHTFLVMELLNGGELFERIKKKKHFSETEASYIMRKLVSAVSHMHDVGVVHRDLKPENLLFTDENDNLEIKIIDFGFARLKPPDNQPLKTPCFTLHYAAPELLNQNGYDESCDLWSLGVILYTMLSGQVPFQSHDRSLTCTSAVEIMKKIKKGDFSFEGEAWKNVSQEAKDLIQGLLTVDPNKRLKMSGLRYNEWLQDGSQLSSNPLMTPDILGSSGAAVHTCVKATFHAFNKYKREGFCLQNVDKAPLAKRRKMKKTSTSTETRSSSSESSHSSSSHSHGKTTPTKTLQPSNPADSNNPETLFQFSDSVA
Leucine-rich repeat serine/threonine-protein kinase 2 (Homo sapiens), Q5S007 [G2019S], sequence (Q5S007 whole entry G2019S, the tested form may be a part): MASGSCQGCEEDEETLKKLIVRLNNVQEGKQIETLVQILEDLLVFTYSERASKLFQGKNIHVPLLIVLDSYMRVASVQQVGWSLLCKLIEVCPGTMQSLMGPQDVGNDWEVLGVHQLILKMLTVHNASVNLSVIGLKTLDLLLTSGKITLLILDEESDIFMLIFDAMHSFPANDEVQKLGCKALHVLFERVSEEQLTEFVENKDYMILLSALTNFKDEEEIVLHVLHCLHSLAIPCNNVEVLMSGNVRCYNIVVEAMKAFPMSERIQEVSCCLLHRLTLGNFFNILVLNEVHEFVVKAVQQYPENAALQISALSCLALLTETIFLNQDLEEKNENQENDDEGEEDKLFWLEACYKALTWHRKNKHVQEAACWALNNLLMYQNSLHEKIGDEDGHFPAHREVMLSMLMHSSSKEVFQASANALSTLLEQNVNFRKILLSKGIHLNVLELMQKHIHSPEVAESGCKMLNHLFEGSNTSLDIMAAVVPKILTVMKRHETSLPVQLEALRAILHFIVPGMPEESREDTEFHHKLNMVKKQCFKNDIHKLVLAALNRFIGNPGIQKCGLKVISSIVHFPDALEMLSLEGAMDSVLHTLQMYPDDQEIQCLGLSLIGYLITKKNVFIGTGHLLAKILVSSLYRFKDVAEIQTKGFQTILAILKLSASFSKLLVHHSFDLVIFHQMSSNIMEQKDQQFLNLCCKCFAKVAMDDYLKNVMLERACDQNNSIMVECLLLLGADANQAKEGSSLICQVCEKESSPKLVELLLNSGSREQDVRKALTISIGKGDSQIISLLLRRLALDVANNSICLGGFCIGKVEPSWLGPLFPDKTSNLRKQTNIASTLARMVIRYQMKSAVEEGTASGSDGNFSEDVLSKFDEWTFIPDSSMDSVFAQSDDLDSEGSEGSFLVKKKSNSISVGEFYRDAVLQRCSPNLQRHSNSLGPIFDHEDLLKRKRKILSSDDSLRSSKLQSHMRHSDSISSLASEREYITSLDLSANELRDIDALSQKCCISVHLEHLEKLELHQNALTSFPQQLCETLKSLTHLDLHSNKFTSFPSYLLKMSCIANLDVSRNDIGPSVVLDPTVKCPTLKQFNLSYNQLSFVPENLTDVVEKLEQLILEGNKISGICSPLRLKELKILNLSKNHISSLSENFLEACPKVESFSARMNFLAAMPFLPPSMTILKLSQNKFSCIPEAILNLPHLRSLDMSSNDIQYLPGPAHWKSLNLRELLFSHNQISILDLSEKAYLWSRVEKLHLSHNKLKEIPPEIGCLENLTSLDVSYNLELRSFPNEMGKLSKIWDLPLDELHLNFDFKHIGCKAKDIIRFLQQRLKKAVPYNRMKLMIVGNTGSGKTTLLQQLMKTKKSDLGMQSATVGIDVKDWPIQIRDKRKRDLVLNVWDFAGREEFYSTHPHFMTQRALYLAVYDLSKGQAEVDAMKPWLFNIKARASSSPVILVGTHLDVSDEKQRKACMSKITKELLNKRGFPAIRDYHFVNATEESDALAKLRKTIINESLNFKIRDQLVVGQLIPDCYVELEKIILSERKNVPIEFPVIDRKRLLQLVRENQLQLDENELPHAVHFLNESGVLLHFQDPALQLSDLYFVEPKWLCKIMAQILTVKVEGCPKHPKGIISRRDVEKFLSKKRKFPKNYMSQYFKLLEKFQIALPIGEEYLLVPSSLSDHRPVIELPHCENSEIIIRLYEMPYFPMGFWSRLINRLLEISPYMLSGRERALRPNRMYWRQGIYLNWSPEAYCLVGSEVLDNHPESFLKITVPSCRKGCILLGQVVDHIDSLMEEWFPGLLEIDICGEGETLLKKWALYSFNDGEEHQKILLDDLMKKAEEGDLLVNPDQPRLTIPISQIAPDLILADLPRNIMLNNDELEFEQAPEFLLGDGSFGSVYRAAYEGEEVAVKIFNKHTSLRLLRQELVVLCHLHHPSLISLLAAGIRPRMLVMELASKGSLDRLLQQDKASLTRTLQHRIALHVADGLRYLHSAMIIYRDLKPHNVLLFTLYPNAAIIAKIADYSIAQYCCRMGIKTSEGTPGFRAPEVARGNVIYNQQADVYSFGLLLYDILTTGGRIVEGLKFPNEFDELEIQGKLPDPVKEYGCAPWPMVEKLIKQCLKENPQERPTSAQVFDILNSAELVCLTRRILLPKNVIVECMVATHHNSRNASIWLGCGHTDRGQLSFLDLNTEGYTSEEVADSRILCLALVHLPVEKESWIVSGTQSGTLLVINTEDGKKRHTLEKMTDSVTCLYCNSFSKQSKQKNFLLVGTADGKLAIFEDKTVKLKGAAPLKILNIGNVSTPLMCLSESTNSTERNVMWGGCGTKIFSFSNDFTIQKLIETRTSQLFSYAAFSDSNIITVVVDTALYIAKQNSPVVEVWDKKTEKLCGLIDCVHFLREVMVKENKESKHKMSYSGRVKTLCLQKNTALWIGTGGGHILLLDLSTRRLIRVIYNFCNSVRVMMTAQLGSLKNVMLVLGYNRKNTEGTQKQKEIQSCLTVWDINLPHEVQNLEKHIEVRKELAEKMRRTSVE
Calcium/calmodulin-dependent protein kinase type IV (Homo sapiens), sequence (Q16566 whole entry, the tested form may be a part): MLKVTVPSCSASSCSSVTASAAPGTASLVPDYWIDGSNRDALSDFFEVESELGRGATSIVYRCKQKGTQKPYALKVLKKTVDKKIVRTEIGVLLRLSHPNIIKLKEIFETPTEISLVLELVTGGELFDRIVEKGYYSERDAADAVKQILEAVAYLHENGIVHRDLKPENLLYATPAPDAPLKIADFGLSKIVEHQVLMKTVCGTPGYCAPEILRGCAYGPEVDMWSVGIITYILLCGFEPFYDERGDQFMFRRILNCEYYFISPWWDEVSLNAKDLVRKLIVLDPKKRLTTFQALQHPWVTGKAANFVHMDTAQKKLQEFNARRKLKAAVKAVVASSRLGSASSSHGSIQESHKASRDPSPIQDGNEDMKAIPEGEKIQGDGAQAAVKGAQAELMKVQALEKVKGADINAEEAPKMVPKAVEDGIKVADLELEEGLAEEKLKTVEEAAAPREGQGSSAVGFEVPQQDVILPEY

Consider `C=CC(=O)Nc1cc(Nc2ncc(Cl)c(Nc3ccccc3S(=O)(=O)C(C)C)n2)c(OC)cc1N(C)CCN(C)C`, for which the Activity in series [1] came to 58%; in series [2], 2.3%; in series [3] it was 8.8%; in [4], 57%; in [6], 0.95%; in [7] it was 4.2%. For the same molecule, the Activity is 98% in series [8]; 91% in [9]; 57% in series [10]; 74% in series [11]; 83% in series [12]; 82% in series [13]. Moreover, the Activity in [14] was 55%; in [15], 42%; in series [16], 47%; in series [17], 96%; in [19], 15%; in series [20], 9.4%. Moreover, the Activity in series [21] was found to be 28%; in series [22], 85%; in series [23] it was 2.5%. Also, in series [5], the concentration at 8 h is 740 nM. Further, in series [18], the remaining at 0.5 h, 1 µM worked out at 11%.

(Values after ChEMBL document CHEMBL4382192, “Discovery of a potent dual ALK and EGFR T790M inhibitor” (Eur J Med Chem, 2017).)
